Measurements published in PubChem BioAssay.
The source made the active and inactive calls.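 How the source made its calls, unless noted: active means inhibition above 20% together with a positive visual image hit; inconclusive means visual image hit but inhibition not above 20%; inactive means no visual image hit.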

Key:
[1] = inhibitors of TNFa-induced NFkB p65 translocation, primary screen, imaging, HUVEC, MLSMR starter and 10KST1 sets (AID 438); details: HUVEC TNFa-induced p65 nuclear translocation; cell count: measured here: nuclei count (cytotoxicity indicator), at 2.08 µM; inhibition: at 2 µM, stronger effect = higher value, 0% TNFa-plus-vehicle, 100% no-TNFa wells;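 further: compound added about 3h40 before a 20 min TNFalpha stimulation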;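 on inhibition: signal is the nuclear over cytoplasmic p65 intensity ratio per well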
[2] = reduction of polyQ htt aggregates in cells – imaging, exon1htt(103Q)mCFP cells, high-content imaging, primary screen (AID 483;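 active means visual image review flags a hit and inhibition of aggregation exceeds 20%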;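 further: compound exposure lasted 3 days before fixation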;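 on nuclei count: percent of the per-plate median nuclei count of sample wells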); details: exon1htt(103Q)mCFP cell line, aggregate imaging, at 2 µM; inhibition of aggregation: stronger effect = higher value; nuclei count: measured here: cell count, toxicity
[3] = endothelial E-selectin expression blockers – imaging, HUVEC, immunofluorescence, MLSMR starter and 10KST1 sets, primary screen (AID 487;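 active means visually confirmed hit in the image check and inhibition above 20%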;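 on inhibition: signal is fraction of cell area covered by stained E-selectin grains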;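 on nuclei count: 100% = median nuclei count of all wells on the same plate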); details: HUVEC TNFalpha-induced E-selectin immunofluorescence imaging, at 2 µM; inhibition: stronger effect = higher value; nuclei count: measured here: cell number, toxicity
[4] = biological target: Voltage-gated potassium channel subunit beta-2 (Rattus norvegicus) (UniProt P62483); test: inhibitors of rat Kvbeta2 reductase activity – biochemical, NADPH fluorescence, primary screen (AID 622;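 active means fluorescence slope higher than the sample average by over 3 SD, cut at about -0.22 in these data, passing the limit was not always enough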;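 further: slope of raw intensity against log time taken from 70 to 1610 s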); details: recombinant KvBeta, 4-cyanobenzaldehyde reduction, at 10 µM, stronger effect = higher value
Chain of Voltage-gated potassium channel subunit beta-2 (Rattus norvegicus) (P62483 whole entry, looked up): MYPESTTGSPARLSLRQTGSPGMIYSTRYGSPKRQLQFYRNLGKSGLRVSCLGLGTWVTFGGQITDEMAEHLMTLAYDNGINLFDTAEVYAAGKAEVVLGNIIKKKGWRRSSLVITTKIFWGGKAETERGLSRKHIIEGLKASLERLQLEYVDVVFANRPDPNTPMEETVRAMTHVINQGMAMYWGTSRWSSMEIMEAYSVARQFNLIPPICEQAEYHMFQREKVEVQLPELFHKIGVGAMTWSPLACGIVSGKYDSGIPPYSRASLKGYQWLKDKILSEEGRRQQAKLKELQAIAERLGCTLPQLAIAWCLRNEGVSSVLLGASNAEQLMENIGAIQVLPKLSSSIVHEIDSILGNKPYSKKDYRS

[5] = biological target: Voltage-gated potassium channel subunit beta-2 (Rattus norvegicus) (UniProt P62483); test: enhancers of rat Kvbeta2 NADPH turnover – biochemical, NADPH fluorescence, primary screen (AID 623;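 active means NADPH fluorescence slope more negative than the mean of all samples by about 3 SD, 99.7% confidence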;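 further: fluorescence intensity change per second fitted from 20 to 320 s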); details: Recombinant KvBeta, NADPH fluorescence decrease slope, 10 min; at 10 µM; stronger effect = lower value
[6] = biological target: Muscarinic acetylcholine receptor M4 (Homo sapiens) (UniProt P08173); test: M4-linked GIRK flux change, two-sided – cell-based, HEK293 M4/GIRK, thallium flux, BTC-AM, M4 allosteric agonist project, primary screen (AID 625;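 active means fluorescence slope after compound addition differing from the mean of all tested samples at 99.7% confidence, mostly higher but some lower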;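 further: thallium influx through GIRK channels coupled to M4 in HEK293 cells with BTC-AM dye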); details: at 10 µM, actives lie on both sides
Chain of Muscarinic acetylcholine receptor M4 (Homo sapiens) (P08173 whole entry, looked up): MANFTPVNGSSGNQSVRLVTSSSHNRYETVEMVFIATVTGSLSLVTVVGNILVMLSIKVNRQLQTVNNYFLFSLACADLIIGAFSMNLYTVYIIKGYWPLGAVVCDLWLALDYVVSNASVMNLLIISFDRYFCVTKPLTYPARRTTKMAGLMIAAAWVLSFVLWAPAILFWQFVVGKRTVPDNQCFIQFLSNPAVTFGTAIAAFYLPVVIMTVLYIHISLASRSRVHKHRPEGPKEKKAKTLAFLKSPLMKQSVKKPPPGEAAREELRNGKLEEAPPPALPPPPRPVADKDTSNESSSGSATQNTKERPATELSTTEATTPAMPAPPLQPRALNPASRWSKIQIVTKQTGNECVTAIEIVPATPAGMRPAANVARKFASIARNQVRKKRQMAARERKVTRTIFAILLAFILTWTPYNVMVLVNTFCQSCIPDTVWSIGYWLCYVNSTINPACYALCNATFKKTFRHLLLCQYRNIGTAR
Procedure, shortened: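 Material: HEK293 cells with M4 receptor and GIRK channels; Times: cells overnight at 37 °C, BTC-AM loading 1 h, reads 2 min total; Technique: kinetic BTC-AM fluorescence sampled at 1 Hz, 10 s pre-addition baseline; Read-out basis: slope over 15–24 s of trace normalized to starting intensity; Controls: carbachol positive, DMSO negative.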

[7] = blockers of RIG-like receptor reporter activation – cell-based, Sendai virus stimulus, luciferase, 10K MLSCN set, TLR/RLR signaling modifier project, primary screen (AID 602276;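 active means inhibition at or above 50% at 10 µM; inactive means inhibition below 50%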;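 further: firefly luciferase from ISG56 promoter only with Renilla not read in this screen; 0% = Sendai virus plus DMSO and 100% = medium plus DMSO without virus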); details: HEK293 RL24 IRF3 luciferase reporter, at 10 µM, stronger effect = higher value
[8] = TLR3 IRF3 reporter activation blockers – cell-based, poly I:C stimulus, luciferase, 10K MLSCN set, primary screen (AID 602277;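 active means inhibition of the reporter signal at or above 50%; inactive means inhibition below 50%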); details: HEK293-TLR3 RL24 IRF3 luciferase reporter, at 10 µM, stronger effect = higher value

| SMILES | cell count [1] | inhibition [1] | inhibition of aggregation [2] | nuclei count [2] [%] | inhibition [3] | nuclei count [3] [%] | fluorescence slope [4] | NADPH fluorescence slope [5] | fluorescence slope [6] | inhibition [7] | inhibition [8] |
| --- | --- | --- | --- | --- | --- | --- | --- | --- | --- | --- | --- |
| CCOc1ccccc1CN1C(=O)c2ccccc2C1C(=O)NCC1CCCO1 (configuration not stated) | 350 | 7.9% (inactive) | 6.8% (inactive) | 107 | -214% (inactive) | 114 | -0.585 (inactive) | 2.5e-05 (inactive) | 0.00509 (inactive) | 7.6% (inactive) | 5.52% (inactive) |
| COCCN1C(=O)C(=O)/C(=C(/O)c2cccc(S(=O)(=O)N(C)C)c2)C12C(=O)N(C)c1ccccc12 (configuration not stated) | 584 | -22.3% (inactive) | 5.4% (inactive) | 115 | -76.4% (inactive) | 107 | -0.483 (inactive) | -5e-05 (inactive) | 0.00617 (inactive) | 8.34% (inactive) | 33.7% (inactive) |
| Cc1onc(-c2ccccc2)c1C(=O)Nc1ccnn1C1CCCCC1 | 387 | 1.4% (inactive) | 0.6% (inactive) | 94.4 | 8.4% (inactive) | 81.7 | -0.367 (inactive) | -8.4e-05 (inactive) | 0.00689 (inactive) | 9.16% (inactive) | 18.3% (inactive) |
| O=C(NCc1cccnc1)c1ccccc1Br | 397 | -0.5% (inactive) | 4.6% (inactive) | 104 | -18.8% (inactive) | 112 | -0.521 (inactive) | -1.1e-05 (inactive) | 0.00504 (inactive) | 15.2% (inactive) | 20.8% (inactive) |
| CN1CCCC(OC(=O)COc2ccc(Br)cc2)C1 (configuration not stated) | 430 | -3.5% (inactive) | 2.1% (inactive) | 97 | -63.5% (inactive) | 87.2 | -0.489 (inactive) | 0.000124 (inactive) | 0.0054 (inactive) | -9.52% (inactive) | -1.12% (inactive) |
| COc1ccc(OC)c(NC(=O)CSc2nc3ccccc3c(=O)n2CCNC(C)=O)c1 | 497 | -4.3% (inactive) | 10.1% (inactive) | 111 | -17.6% (inactive) | 115 | -0.455 (inactive) | 4e-05 (inactive) | 0.00813 (inactive) | 14.7% (inactive) | 18.6% (inactive) |
| O=C(Nc1nccs1)c1ccc(Cl)c(S(=O)(=O)N2CCCCC2)c1 | 355 | 1.3% (inactive) | 30.8% (active) | 109 | -4.7% (inactive) | 117 | -0.311 (inactive) | -3.8e-05 (inactive) | 0.00573 (inactive) | 8.7% (inactive) | 7.95% (inactive) |
| Cc1ccccc1OCCN1C(=O)NC2(CCc3ccccc32)C1=O (configuration not stated) | 414 | -18.4% (inactive) | 8.4% (inactive) | 94.7 | 8.5% (inactive) | 99.4 | -0.297 (inactive) | -1.6e-05 (inactive) | 0.00542 (inactive) | 12% (inactive) | 4.56% (inactive) |
| CCOc1cc2[nH]c(=O)n(CCCCC(=O)N3CCCCCC3)c(=O)c2cc1OCC | 218 | 2.2% (inactive) | 4.8% (inactive) | 86.8 | 14.4% (inactive) | 89.8 | -0.437 (inactive) | -0.00041 (inactive) | 0.00663 (inactive) | 14.3% (inactive) | 18.4% (inactive) |
| Cc1ccc(C2C(C#N)=C(N)Oc3cc4c(cc32)OCO4)cc1 (configuration not stated) | 373 | -5.8% (inactive) | 32.6% (inactive) | 69.9 | 22.1% (inactive) | 104 | -0.541 (inactive) | -3.6e-05 (inactive) | 0.00467 (inactive) | 24.6% (inactive) | 45.5% (inactive) |
| CCc1ccc(NS(=O)(=O)c2cccs2)cc1 | 421 | 4.3% (inactive) | -18.3% (inactive) | 105 | -82% (inactive) | 109 | -0.634 (inactive) | 3e-06 (inactive) | 0.00357 (inactive) | -6.86% (inactive) | -9.13% (inactive) |
| CCOC(=O)c1ccc(Oc2nc(NC)nc(OC)n2)cc1 | 635 | 6.8% (inactive) | -13.2% (inactive) | 98.2 | -41.5% (inactive) | 110 | -0.295 (inactive) | -1.6e-06 (inactive) | 0.00677 (inactive) | -7.27% (inactive) | 18.3% (inactive) |
| CC(=O)c1nnn(-c2nc(N3CCCC3)nc(N(c3ccccc3)c3ccccc3)n2)c1C | 558 | 8.9% (inactive) | 2.6% (inactive) | 109 | 51.9% (inactive) | 95.1 | -0.58 (inactive) | -5.5e-05 (inactive) | 0.00803 (inactive) | 15.9% (inactive) | 26.9% (inactive) |
| CCOC(=O)CC(NS(=O)(=O)c1ccc(NC(C)=O)cc1)c1ccc(OCC)cc1 (configuration not stated) | 376 | 9.9% (inactive) | -7.9% (inactive) | 95.7 | -101% (inactive) | 126 | -0.588 (inactive) | 3.6e-06 (inactive) | 0.00588 (inactive) | 14% (inactive) | 17.3% (inactive) |
| Cc1ccc2nc(CSc3nnc(-c4ccco4)n3-c3ccccc3)cc(=O)n2c1 | 509 | -7.8% (inactive) | -2% (inactive) | 115 | -175% (inactive) | 201 | -0.567 (inactive) | -1.2e-06 (inactive) | 0.00636 (inactive) | -11% (inactive) | -20% (inactive) |
| CCCCC(c1nnnn1C1CCCC1)N1CCN(C2CCCCC2)CC1 (configuration not stated) | 625 | -40.8% (inactive) | -12% (inactive) | 100 | -57.4% (inactive) | 111 | -0.314 (inactive) | -3.5e-05 (inactive) | 0.00481 (inactive) | 10% (inactive) | 39.4% (inactive) |
| CC(C)Cn1c(=O)c(C(=O)NCc2ccccn2)c(O)c2ccccc21 | 771 | -20.7% (inactive) | -28.1% (inactive) | 104 | -24% (inactive) | 108 | -0.37 (inactive) | -4.4e-05 (inactive) | 0.00508 (inactive) | 10.4% (inactive) | -3.14% (inactive) |
| Cc1ccc2cc(CN(CC(C)C)C(=O)C3CCCO3)c(=O)[nH]c2c1 (configuration not stated) | 510 | 6.3% (inactive) | 12% (inactive) | 90 | -62.4% (inactive) | 147 | -0.565 (inactive) | 6.7e-05 (inactive) | 0.00521 (inactive) | 3.89% (inactive) | 26.4% (inactive) |
| O=C(N1CCCCCC1)N1CCN(S(=O)(=O)N2CCCCC2)CC1 | 323 | -2.2% (inactive) | 9.2% (inactive) | 106 | -33.5% (inactive) | 126 | -0.579 (inactive) | -4.8e-05 (inactive) | 0.00553 (inactive) | 24% (inactive) | 12.9% (inactive) |
| CCCC(C)C1C(C#N)=C(N)Oc2cc(C)oc(=O)c21 (configuration not stated) | 396 | -15.6% (inactive) | -2.4% (inactive) | 68.3 | -185% (inactive) | 134 | -0.455 (inactive) | -9.5e-05 (inactive) | 0.00507 (inactive) | 18.1% (inactive) | 18.7% (inactive) |
| CC(C)CC(c1nnnn1C1CCCC1)N1CCN(c2ccccc2F)CC1 (configuration not stated) | 384 | -3.6% (inactive) | 6.8% (inactive) | 91.4 | -26.9% (inactive) | 109 | -0.589 (inactive) | 2e-05 (inactive) | 0.00507 (inactive) | 15.2% (inactive) | 26.4% (inactive) |
| CN(c1ccccc1)S(=O)(=O)c1cc(C(=O)N2CCN(c3ccccn3)CC2)ccc1Cl | 628 | 2.4% (inactive) | -6.5% (inactive) | 134 | -52.9% (inactive) | 108 | -0.475 (inactive) | -6e-05 (inactive) | 0.00416 (inactive) | 15.7% (inactive) | 13.1% (inactive) |
| Cc1ccc(-c2nc(-c3cccnc3)no2)c(C)c1 | 357 | 4.2% (inactive) | -8% (inactive) | 107 | -54.5% (inactive) | 105 | -0.571 (inactive) | -3.5e-05 (inactive) | 0.00802 (inactive) | -33.6% (inactive) | -111% (inactive) |
| CC1CCN(S(=O)(=O)c2ccc(S(=O)(=O)NCC(=O)C(C)(C)C)cc2)CC1 | 528 | -14.7% (inactive) | -10.2% (inactive) | 113 | -189% (inactive) | 166 | -0.571 (inactive) | -7.1e-05 (inactive) | 0.00717 (inactive) | 0.588% (inactive) | 9.79% (inactive) |
| CC(C)OC(=O)CSc1nnnn1-c1ccc2c(c1)OCCO2 | 294 | -9.9% (inactive) | -2.7% (inactive) | 111 | -0.1% (inactive) | 118 | -0.228 (inactive) | -3.6e-05 (inactive) | 0.00598 (inactive) | -0.252% (inactive) | -97.9% (inactive) |
| CCC(C)NC(=O)CSC1=Nc2ccccc2C2=NC(CC(=O)NCc3ccccc3)C(=O)N12 (configuration not stated) | 651 | -7.5% (inactive) | -9% (inactive) | 55.7 | -58.9% (inactive) | 89.6 | -0.461 (inactive) | -1.4e-05 (inactive) | 0.00538 (inactive) | 10.6% (inactive) | 26.5% (inactive) |
| CCN(CC)CCCN(Cc1cc2cc(OC)ccc2[nH]c1=O)C(=O)Nc1ccccc1 | 327 | 7.1% (inactive) | -3.3% (inactive) | 86.4 | -31.9% (inactive) | 105 | -0.382 (inactive) | -5.9e-06 (inactive) | 0.00643 (inactive) | 17.1% (inactive) | 29.7% (inactive) |
